Activity calls are given as the source filed them. The rule behind the calls is not given here.
Key:
U-937 [1] = experiment: Induction of myeloid differentiation in human U-937 cells at 20 nM in combination with 0.5 uM SAHA measured after 12 hrs by Liu's staining method; assay type: functional, cell-based
Outline: (§1)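 Cells received single epigenetic inhibitors or combinations and were collected by cytospin. After Liu's staining (reagent A 1 min, reagent B 2.5 min), differentiated cells were counted under a light microscope. Mean ± s.e. of three independent experiments.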

KG-1a [2] = experiment: Induction of myeloid differentiation in human KG-1a cells at 20 nM in combination with 0.5 uM SAHA measured after 12 hrs by Liu's staining method; assay type: functional, cell-based; outline: as §1
HL-60 [3] = experiment: Induction of myeloid differentiation in human HL-60 cells at 20 nM in combination with 0.5 uM SAHA measured after 12 hrs by Liu's staining method; assay type: functional, cell-based; outline: as §1
HL-60 [4] = experiment: Induction of myeloid differentiation in human HL-60 cells at 20 nM assessed as appearance of nuclear segmentation measured after 12 hrs by Liu's staining method; assay type: functional, cell-based
Outline: (§2)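 Cells exposed 12 h were spun onto slides by cytospin. They were stained with Liu's reagent A for 1 min, then reagent B for 2.5 min, and morphology was examined by light microscopy.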

KG-1a [5] = experiment: Induction of myeloid differentiation in human KG-1a cells at 20 nM assessed as decrease in G9a mRNA expression measured after 48 hrs by RT-PCR assay; assay type: functional, cell-based
Outline: (§3)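 Treatment was 48 h. Total RNA (1 µg) was reverse transcribed, then SYBR green real-time PCR was run with actin as internal control: 95 °C 5 min, then 30 cycles of 95 °C/45 s, 60 °C/45 s, 72 °C/45 s. Mean ± s.e. of three independent experiments, compared with untreated control.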

HL-60 [6] = experiment: Induction of myeloid differentiation in human HL-60 cells at 20 nM assessed as decrease in G9a mRNA expression measured after 48 hrs by RT-PCR assay; assay type: functional, cell-based; outline: as §3
U-937 [7] = experiment: Induction of myeloid differentiation in human U-937 cells at 20 nM assessed as decrease in G9a mRNA expression measured after 48 hrs by RT-PCR assay; assay type: functional, cell-based; outline: as §3
[8] = target: T1, Histone-lysine N-methyltransferase SUV39H1 (Homo sapiens) (UniProt O43463); conditions: U-937, dose 20.0 nM, time 48.0 hrs
T1 sequence (whole entry): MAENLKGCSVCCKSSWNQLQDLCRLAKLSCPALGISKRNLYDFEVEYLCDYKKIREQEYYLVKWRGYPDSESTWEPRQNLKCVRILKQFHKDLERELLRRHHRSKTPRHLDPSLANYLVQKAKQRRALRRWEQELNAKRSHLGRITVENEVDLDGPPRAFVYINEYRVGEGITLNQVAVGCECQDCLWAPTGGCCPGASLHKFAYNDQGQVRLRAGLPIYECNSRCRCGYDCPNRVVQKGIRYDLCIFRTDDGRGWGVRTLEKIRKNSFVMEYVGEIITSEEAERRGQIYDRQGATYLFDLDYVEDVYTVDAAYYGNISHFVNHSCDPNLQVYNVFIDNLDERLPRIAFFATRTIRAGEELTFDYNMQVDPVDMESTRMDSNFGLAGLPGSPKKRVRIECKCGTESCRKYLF

[9] = target: T1, Histone-lysine N-methyltransferase SUV39H1 (Homo sapiens); conditions: KG-1a, dose 20.0 nM, time 48.0 hrs
[10] = target: T1, Histone-lysine N-methyltransferase SUV39H1 (Homo sapiens); conditions: U-937, dose 20.0 nM, time 48.0 hrs; remark: listed apart in the source
[11] = target: T1, Histone-lysine N-methyltransferase SUV39H1 (Homo sapiens); conditions: KG-1a, dose 20.0 nM, time 48.0 hrs; remark: listed apart in the source
KG-1a [12] = experiment: Induction of myeloid differentiation in human KG-1a cells at 20 nM assessed as increase in CD11b mRNA expression measured after 48 hrs by RT-PCR assay; assay type: functional, cell-based; outline: as §3
U-937 [13] = experiment: Induction of myeloid differentiation in human U-937 cells at 20 nM assessed as increase in CD11b mRNA expression measured after 48 hrs by RT-PCR assay; assay type: functional, cell-based; outline: as §3
[14] = target: T1, Histone-lysine N-methyltransferase SUV39H1 (Homo sapiens); conditions: HL-60, dose 20.0 nM, time 48.0 hrs
KG-1a [15] = experiment: Induction of myeloid differentiation in human KG-1a cells at 20 nM assessed as reduction of nucleus to cytoplasm ratio measured after 12 hrs by Liu's staining method; assay type: functional, cell-based; outline: as §2
U-937 [16] = experiment: Induction of myeloid differentiation in human U-937 cells at 20 nM assessed as decrease in SUV39H1 mRNA expression measured after 48 hrs by RT-PCR assay; assay type: functional, cell-based; outline: as §3
HL-60 [17] = experiment: Induction of myeloid differentiation in human HL-60 cells at 20 nM assessed as reduction of nucleus to cytoplasm ratio measured after 12 hrs by Liu's staining method; assay type: functional, cell-based; outline: as §2
[18] = target: T1, Histone-lysine N-methyltransferase SUV39H1 (Homo sapiens); conditions: HL-60, dose 20.0 nM, time 48.0 hrs; remark: listed apart in the source
[19] = target: T1, Histone-lysine N-methyltransferase SUV39H1 (Homo sapiens); conditions: U-937, dose 20.0 nM, time 48.0 hrs; remark: listed apart in the source
HL-60 [20] = experiment: Induction of myeloid differentiation in human HL-60 cells at 20 nM assessed as decrease in SUV39H1 mRNA expression measured after 48 hrs by RT-PCR assay; assay type: functional, cell-based; outline: as §3
KG-1a [21] = experiment: Induction of myeloid differentiation in human KG-1a cells at 20 nM assessed as decrease in SUV39H1 mRNA expression measured after 48 hrs by RT-PCR assay; assay type: functional, cell-based; outline: as §3
[22] = target: T1, Histone-lysine N-methyltransferase SUV39H1 (Homo sapiens); conditions: KG-1a, dose 20.0 nM, time 48.0 hrs; remark: listed apart in the source
HL-60 [23] = experiment: Induction of myeloid differentiation in human HL-60 cells at 20 nM assessed as increase in CD11b mRNA expression measured after 48 hrs by RT-PCR assay; assay type: functional, cell-based; outline: as §3
[24] = target: T1, Histone-lysine N-methyltransferase SUV39H1 (Homo sapiens); conditions: KG-1a, dose 20.0 nM, time 48.0 hrs; remark: listed apart in the source
KG-1a [25] = experiment: Induction of myeloid differentiation in human KG-1a cells at 20 nM assessed as appearance of nuclear segmentation measured after 12 hrs by Liu's staining method; assay type: functional, cell-based; outline: as §2
[26] = target: T1, Histone-lysine N-methyltransferase SUV39H1 (Homo sapiens); conditions: U-937, dose 20.0 nM, time 48.0 hrs; remark: listed apart in the source
[27] = target: T1, Histone-lysine N-methyltransferase SUV39H1 (Homo sapiens); conditions: HL-60, dose 20.0 nM, time 48.0 hrs; remark: listed apart in the source
[28] = target: T1, Histone-lysine N-methyltransferase SUV39H1 (Homo sapiens); conditions: HL-60, dose 20.0 nM, time 48.0 hrs; remark: listed apart in the source
HL-60 [29] = experiment: Induction of myeloid differentiation in human HL-60 cells at 0.5 uM measured after 12 hrs by Liu's staining method; assay type: functional, cell-based
Outline: (§4)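 Cells treated for 12 h, spun onto slides by cytospin, stained with Liu's reagent A for 1 min and then reagent B for 2.5 min. Morphology read by light microscopy. KG-1a was grown in IMDM with 15% FBS; HL-60 and U937 in RPMI with 10% FBS.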

KG-1a [30] = experiment: Induction of myeloid differentiation in human KG-1a cells at 0.5 uM measured after 12 hrs by Liu's staining method; assay type: functional, cell-based; outline: as §4
U-937 [31] = experiment: Induction of myeloid differentiation in human U-937 cells at 0.5 uM measured after 12 hrs by Liu's staining method; assay type: functional, cell-based; outline: as §4
U-937 [32] = experiment: Cytotoxicity against human U-937 cells at 20 nM assessed as decrease in cell viability in combination with 50 nM JQ-1 measured after 24 hrs by MTT assay; assay type: functional, cell-based
KG-1a [33] = experiment: Cytotoxicity against human KG-1a cells at 20 nM assessed as decrease in cell viability in combination with 50 nM JQ-1 measured after 24 hrs by MTT assay; assay type: functional, cell-based
U-937 [34] = experiment: Induction of myeloid differentiation in human U-937 cells at 50 nM in combination with 20 nM chaetocin measured after 12 hrs by Liu's staining method; assay type: functional, cell-based; outline: as §1
KG-1a [35] = experiment: Induction of myeloid differentiation in human KG-1a cells at 50 nM in combination with 20 nM chaetocin measured after 12 hrs by Liu's staining method; assay type: functional, cell-based; outline: as §1
HL-60 [36] = experiment: Cytotoxicity against human HL-60 cells at 20 nM assessed as decrease in cell viability in combination with 50 nM JQ-1 measured after 24 hrs by MTT assay; assay type: functional, cell-based
HL-60 [37] = experiment: Induction of myeloid differentiation in human HL-60 cells at 50 nM in combination with 20 nM chaetocin measured after 12 hrs by Liu's staining method; assay type: functional, cell-based; outline: as §1

For `CN1C(=O)[C@@]23C[C@]4([C@]56C[C@@]78SS[C@@](CO)(C(=O)N7[C@H]5Nc5ccccc56)N(C)C8=O)c5ccccc5N[C@@H]4N2C(=O)[C@]1(CO)SS3.O=C(CCCCCCC(=O)Nc1ccccc1)NO`, the Activity (U-937 [1]) was “inactive”, the Activity (KG-1a [2]) was “inactive” and the Activity (HL-60 [3]) was “inactive”.
For `CN1C(=O)[C@@]23C[C@]4([C@]56C[C@@]78SS[C@@](CO)(C(=O)N7[C@H]5Nc5ccccc56)N(C)C8=O)c5ccccc5N[C@@H]4N2C(=O)[C@]1(CO)SS3`, the Activity (HL-60 [4]) was “Active”, the Activity (KG-1a [5]) was “Active” and the Activity (HL-60 [6]) was “Active”. For the same compound, the Activity (U-937 [7]) was “inactive”, the inhibition [8] was “inactive” and the inhibition [9] was “Active”. For the same compound, the Activity (U-937 [1]) was “inactive”, the inhibition [10] was “inactive” and the inhibition [11] was “Active”. For the same compound, the Activity (KG-1a [12]) was “Active”, the Activity (U-937 [13]) was “Active” and the inhibition [14] was “Active”. For the same compound, the Activity (KG-1a [15]) was “Active”, the Activity (KG-1a [2]) was “inactive” and the Activity (U-937 [16]) was “inactive”. For the same compound, the Activity (HL-60 [17]) was “Active”, the inhibition [18] was “Active” and the inhibition [19] was “inactive”. For the same compound, the Activity (HL-60 [20]) was “Active”, the Activity (KG-1a [21]) was “Active” and the inhibition [22] was “Active”. The Activity (HL-60 [23]) was “Active”, the inhibition [24] was “Active” and the Activity (KG-1a [25]) was “Active”. For the same compound, the inhibition [26] was “inactive”, the inhibition [27] was “Active” and the Activity (HL-60 [3]) was “inactive”. For the same compound, the inhibition [28] was “Active”.
`O=C(CCCCCCC(=O)Nc1ccccc1)NO` was tested, and the Activity (HL-60 [29]) was “Active”, the Activity (KG-1a [30]) was “Active” and the Activity (U-937 [31]) was “Active”.
In the case of `CN1C(=O)[C@@]23C[C@]4([C@]56C[C@@]78SS[C@@](CO)(C(=O)N7[C@H]5Nc5ccccc56)N(C)C8=O)c5ccccc5N[C@@H]4N2C(=O)[C@]1(CO)SS3.Cc1sc2c(c1C)C(c1ccc(Cl)cc1)=N[C@@H](CC(=O)OC(C)(C)C)c1nnc(C)n1-2`, the Activity (U-937 [32]) was “inactive”, the Activity (KG-1a [33]) was “Active” and the Activity (U-937 [34]) was “inactive”. The Activity (KG-1a [35]) was “inactive”, the Activity (HL-60 [36]) was “Active” and the Activity (HL-60 [37]) was “inactive”.

From ChEMBL document CHEMBL5674867, “The SUV39H1 inhibitor chaetocin induces differentiation and shows synergistic cytotoxicity with other epigenetic drugs in acute myeloid leukemia cells” (Blood Cancer J, 2015)
